Measured values published in ChEMBL document CHEMBL4342521 (J Med Chem, 2020).
The source made the active and inactive calls. No cut-off for these calls is given here.

How the values were obtained:
[1] = target: T1, Protein deacetylase HDAC6 (Homo sapiens, UniProt Q9UBN7); test: Inhibition of recombinant HDAC6 (unknown origin) using Boc-Lys(acetyl)-AMC as substrate preincubated for 1 hr followed by substrate addition and measured after 2 hrs by fluorescence based micro plate reader analysis
T1 sequence (Q9UBN7 whole entry): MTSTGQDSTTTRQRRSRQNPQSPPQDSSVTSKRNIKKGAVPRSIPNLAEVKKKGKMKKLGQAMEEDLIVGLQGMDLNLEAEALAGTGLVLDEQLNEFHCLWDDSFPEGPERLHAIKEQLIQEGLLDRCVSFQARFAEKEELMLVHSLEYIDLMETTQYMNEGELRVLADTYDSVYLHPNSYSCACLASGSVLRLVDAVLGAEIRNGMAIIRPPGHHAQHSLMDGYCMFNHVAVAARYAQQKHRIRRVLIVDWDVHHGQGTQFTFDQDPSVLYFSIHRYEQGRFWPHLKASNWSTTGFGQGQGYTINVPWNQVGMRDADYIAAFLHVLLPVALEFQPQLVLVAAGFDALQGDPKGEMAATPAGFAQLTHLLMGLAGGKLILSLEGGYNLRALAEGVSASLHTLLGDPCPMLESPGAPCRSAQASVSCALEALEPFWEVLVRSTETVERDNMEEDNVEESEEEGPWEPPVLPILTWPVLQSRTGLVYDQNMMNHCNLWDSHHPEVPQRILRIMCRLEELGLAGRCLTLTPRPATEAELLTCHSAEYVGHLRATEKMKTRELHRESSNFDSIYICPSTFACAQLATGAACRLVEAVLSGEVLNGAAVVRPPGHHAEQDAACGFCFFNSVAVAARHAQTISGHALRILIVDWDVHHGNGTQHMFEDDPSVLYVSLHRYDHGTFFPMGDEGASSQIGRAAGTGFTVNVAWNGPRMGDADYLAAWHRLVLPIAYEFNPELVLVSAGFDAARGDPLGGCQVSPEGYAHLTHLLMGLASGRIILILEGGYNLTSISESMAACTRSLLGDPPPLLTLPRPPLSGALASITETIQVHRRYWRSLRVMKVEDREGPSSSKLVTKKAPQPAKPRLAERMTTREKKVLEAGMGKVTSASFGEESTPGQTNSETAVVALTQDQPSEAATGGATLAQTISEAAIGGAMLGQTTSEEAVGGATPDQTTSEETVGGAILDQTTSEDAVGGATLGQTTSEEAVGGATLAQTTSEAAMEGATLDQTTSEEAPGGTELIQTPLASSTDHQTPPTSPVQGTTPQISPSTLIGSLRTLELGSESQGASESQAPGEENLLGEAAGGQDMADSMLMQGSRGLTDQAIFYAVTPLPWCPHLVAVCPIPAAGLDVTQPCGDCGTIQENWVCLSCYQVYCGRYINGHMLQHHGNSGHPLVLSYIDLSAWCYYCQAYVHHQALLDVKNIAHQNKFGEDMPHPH

[2] = target: Histone deacetylase 2 (Homo sapiens, UniProt Q92769)
[3] = target: Histone deacetylase 3/Nuclear receptor corepressor 2 (HDAC3/NCoR2) (Homo sapiens, UniProt O15379); test: biochemical; set-up: species or system Sf9
[4] = target: Histone deacetylase 1 (Homo sapiens, UniProt Q13547); test: Inhibition of recombinant HDAC1 (unknown origin) using Boc-Lys(acetyl)-AMC as substrate preincubated for 1 hr followed by substrate addition and measured after 2 hrs by fluorescence based micro plate reader analysis
[5] = tested on: MV4-11; test: Antiproliferative activity against human MV4-11 cells at 50 uM after 48 hrs by CellTiter-Blue dye based spectrophotometric analysis; type: functional, cell-based
[6] = tested on: MV4-11; test: Induction of apoptosis in human MV4-11 cells harboring wild type p53/FLT3-ITD mutant assessed as cleavage of pro-caspase 3 at 1000 to 5000 nM after 24 hrs by Western blot analysis; type: functional, cell-based
In short: (§1)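 Cells (1,500,000 per well) grown 12 h, then drug-treated as specified. Lysed in RIPA buffer, sonicated, centrifuged, protein normalized by BCA. Run on 4–12% Bis-Tris gels in MES, transferred, probed overnight at 4 °C with primary antibodies at 1/1000. Actin served as reference for LC3-II quantitation.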

[7] = Mutagenecity in Salmonella typhimurium TA100 at 10 uM in presence of S9 liver homogenate after 2 to 3 days by mini-Ames test; type: toxicity; conditions: salmonella enterica subsp. enterica serovar typhimurium, s9, 10 µM
In short: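 Compound was tested at a final 10 μM undiluted plus four serial dilutions, with S9 mix and glucose/biotin/trace-histidine exposure solution, for 100 min at 37 °C. Reversion medium was added and cultures dispensed to 96 wells for 2–3 days at 37 °C. Yellow or partial-yellow wells were scored positive; 2-aminoanthracene was the positive control.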

[8] = Cmax in BALB/c mouse at 50 mg/kg, po via gavage after 24 hrs by Lc-MS/MS analysis; type: ADME, organism-based; set-up: dose 50 mg/kg, route oral; conditions: in vivo
[9] = AUC (0 to infinity) in BALB/c mouse at 50 mg/kg, po via gavage after 24 hrs by Lc-MS/MS analysis; type: ADME, organism-based; set-up: dose 50 mg/kg, time infinity, route oral; conditions: in vivo
[10] = Half life in BALB/c mouse at 50 mg/kg, po via gavage after 24 hrs by Lc-MS/MS analysis; type: ADME, organism-based; conditions: in vivo
[11] = tested on: MV4-11; test: Induction of apoptosis in human MV4-11 cells harboring wild type p53/FLT3-ITD mutant assessed as cleavage of pro-caspase 3 at 100 nM after 24 hrs by Western blot analysis; type: functional, cell-based; in short: as §1
[12] = Oral bioavailability in BALB/c mouse at 50 mg/kg dosed via gavage after 24 hrs by Lc-MS/MS analysis; type: ADME, organism-based; conditions: in vivo
[13] = tested on: RS4-11; test: Induction of apoptosis in human RS4:11 cells harboring wild type p53/FLT3 assessed as cleavage of pro-caspase 3 at 100 nM after 24 hrs by Western blot analysis; type: functional, cell-based; in short: as §1
[14] = tested on: MV4-11; test: cells; conditions: Homo sapiens, MV4-11, 48 h
[15] = tested on: MV4-11; test: Induction of apoptosis in human MV4-11 cells harboring wild type p53/FLT3-ITD mutant assessed as cleavage of pro-caspase 3 at 5000 nM after 24 hrs by Western blot analysis; type: functional, cell-based; in short: as §1
[16] = tested on: RS4-11; test: Induction of apoptosis in human RS4:11 cells harboring wild type p53/FLT3 assessed as cleavage of pro-caspase 3 at 5000 nM after 24 hrs by Western blot analysis; type: functional, cell-based; in short: as §1
[17] = tested on: MV4-11; test: Inhibition of autophagy in human MV4-11 cells assessed as LC3-II degradation at 5 uM after 24 hrs by Western blot analysis; type: functional, cell-based; in short: as §1
[18] = tested on: MV4-11; test: Down regulation of STAT5 in human MV4-11 cells harboring wild type p53/FLT3-ITD mutant at 50 to 200 nM after 24 hrs by Western blot analysis; type: functional, cell-based; in short: as §1
[19] = tested on: MV4-11; test: Induction of apoptosis in human MV4-11 cells harboring wild type p53/FLT3-ITD mutant assessed as cleavage of pro-caspase 3 at 50 to 200 nM after 24 hrs by Western blot analysis; type: functional, cell-based; in short: as §1
[20] = tested on: MV4-11; test: Down regulation of FTL3 in human MV4-11 cells harboring wild type p53/FLT3-ITD mutant at 50 to 200 nM after 24 hrs by Western blot analysis; type: functional, cell-based; in short: as §1

Sequence of Histone deacetylase 2 (Q92769 whole entry): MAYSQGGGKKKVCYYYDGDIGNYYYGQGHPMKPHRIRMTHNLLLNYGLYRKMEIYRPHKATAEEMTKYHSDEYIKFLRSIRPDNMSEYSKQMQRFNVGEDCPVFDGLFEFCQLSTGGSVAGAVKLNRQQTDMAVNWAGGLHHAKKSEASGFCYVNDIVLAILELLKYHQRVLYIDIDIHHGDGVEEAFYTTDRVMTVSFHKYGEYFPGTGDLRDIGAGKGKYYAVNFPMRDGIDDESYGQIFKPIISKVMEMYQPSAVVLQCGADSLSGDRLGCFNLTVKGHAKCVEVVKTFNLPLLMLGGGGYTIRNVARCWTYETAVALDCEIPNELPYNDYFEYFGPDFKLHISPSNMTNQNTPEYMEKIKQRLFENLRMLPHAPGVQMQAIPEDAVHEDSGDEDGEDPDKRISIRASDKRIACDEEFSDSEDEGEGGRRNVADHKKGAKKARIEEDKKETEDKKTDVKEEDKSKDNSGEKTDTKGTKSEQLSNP
Sequence of Histone deacetylase 1 (Q13547 whole entry): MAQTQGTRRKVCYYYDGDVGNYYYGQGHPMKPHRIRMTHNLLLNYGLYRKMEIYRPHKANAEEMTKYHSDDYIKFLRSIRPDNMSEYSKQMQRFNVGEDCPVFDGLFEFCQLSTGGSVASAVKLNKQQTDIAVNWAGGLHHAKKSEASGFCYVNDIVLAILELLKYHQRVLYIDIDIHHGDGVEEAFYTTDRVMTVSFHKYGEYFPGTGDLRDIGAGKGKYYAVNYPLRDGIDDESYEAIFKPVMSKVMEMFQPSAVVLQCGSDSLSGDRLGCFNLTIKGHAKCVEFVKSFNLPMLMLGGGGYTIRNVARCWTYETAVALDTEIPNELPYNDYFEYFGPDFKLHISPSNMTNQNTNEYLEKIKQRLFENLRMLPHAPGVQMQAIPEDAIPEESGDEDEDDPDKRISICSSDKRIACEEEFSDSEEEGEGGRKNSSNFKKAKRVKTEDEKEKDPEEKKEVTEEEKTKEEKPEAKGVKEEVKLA
Sequence of Histone deacetylase 3/Nuclear receptor corepressor 2 (HDAC3/NCoR2) (O15379 whole entry): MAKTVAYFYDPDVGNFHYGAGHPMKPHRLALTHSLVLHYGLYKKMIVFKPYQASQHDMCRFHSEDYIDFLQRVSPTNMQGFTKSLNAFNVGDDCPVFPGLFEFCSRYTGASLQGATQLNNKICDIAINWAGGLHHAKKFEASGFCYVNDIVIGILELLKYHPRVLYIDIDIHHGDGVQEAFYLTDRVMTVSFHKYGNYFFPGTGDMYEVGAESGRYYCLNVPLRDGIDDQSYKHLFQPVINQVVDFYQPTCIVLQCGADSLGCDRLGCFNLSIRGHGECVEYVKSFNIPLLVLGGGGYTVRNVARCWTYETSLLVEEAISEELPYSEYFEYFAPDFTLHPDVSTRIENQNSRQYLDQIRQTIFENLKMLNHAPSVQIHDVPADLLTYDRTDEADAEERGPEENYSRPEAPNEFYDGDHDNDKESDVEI
Sequence of Histone deacetylase 3/Nuclear receptor corepressor 2 (HDAC3/NCoR2) (Q9Y618 whole entry, further chain): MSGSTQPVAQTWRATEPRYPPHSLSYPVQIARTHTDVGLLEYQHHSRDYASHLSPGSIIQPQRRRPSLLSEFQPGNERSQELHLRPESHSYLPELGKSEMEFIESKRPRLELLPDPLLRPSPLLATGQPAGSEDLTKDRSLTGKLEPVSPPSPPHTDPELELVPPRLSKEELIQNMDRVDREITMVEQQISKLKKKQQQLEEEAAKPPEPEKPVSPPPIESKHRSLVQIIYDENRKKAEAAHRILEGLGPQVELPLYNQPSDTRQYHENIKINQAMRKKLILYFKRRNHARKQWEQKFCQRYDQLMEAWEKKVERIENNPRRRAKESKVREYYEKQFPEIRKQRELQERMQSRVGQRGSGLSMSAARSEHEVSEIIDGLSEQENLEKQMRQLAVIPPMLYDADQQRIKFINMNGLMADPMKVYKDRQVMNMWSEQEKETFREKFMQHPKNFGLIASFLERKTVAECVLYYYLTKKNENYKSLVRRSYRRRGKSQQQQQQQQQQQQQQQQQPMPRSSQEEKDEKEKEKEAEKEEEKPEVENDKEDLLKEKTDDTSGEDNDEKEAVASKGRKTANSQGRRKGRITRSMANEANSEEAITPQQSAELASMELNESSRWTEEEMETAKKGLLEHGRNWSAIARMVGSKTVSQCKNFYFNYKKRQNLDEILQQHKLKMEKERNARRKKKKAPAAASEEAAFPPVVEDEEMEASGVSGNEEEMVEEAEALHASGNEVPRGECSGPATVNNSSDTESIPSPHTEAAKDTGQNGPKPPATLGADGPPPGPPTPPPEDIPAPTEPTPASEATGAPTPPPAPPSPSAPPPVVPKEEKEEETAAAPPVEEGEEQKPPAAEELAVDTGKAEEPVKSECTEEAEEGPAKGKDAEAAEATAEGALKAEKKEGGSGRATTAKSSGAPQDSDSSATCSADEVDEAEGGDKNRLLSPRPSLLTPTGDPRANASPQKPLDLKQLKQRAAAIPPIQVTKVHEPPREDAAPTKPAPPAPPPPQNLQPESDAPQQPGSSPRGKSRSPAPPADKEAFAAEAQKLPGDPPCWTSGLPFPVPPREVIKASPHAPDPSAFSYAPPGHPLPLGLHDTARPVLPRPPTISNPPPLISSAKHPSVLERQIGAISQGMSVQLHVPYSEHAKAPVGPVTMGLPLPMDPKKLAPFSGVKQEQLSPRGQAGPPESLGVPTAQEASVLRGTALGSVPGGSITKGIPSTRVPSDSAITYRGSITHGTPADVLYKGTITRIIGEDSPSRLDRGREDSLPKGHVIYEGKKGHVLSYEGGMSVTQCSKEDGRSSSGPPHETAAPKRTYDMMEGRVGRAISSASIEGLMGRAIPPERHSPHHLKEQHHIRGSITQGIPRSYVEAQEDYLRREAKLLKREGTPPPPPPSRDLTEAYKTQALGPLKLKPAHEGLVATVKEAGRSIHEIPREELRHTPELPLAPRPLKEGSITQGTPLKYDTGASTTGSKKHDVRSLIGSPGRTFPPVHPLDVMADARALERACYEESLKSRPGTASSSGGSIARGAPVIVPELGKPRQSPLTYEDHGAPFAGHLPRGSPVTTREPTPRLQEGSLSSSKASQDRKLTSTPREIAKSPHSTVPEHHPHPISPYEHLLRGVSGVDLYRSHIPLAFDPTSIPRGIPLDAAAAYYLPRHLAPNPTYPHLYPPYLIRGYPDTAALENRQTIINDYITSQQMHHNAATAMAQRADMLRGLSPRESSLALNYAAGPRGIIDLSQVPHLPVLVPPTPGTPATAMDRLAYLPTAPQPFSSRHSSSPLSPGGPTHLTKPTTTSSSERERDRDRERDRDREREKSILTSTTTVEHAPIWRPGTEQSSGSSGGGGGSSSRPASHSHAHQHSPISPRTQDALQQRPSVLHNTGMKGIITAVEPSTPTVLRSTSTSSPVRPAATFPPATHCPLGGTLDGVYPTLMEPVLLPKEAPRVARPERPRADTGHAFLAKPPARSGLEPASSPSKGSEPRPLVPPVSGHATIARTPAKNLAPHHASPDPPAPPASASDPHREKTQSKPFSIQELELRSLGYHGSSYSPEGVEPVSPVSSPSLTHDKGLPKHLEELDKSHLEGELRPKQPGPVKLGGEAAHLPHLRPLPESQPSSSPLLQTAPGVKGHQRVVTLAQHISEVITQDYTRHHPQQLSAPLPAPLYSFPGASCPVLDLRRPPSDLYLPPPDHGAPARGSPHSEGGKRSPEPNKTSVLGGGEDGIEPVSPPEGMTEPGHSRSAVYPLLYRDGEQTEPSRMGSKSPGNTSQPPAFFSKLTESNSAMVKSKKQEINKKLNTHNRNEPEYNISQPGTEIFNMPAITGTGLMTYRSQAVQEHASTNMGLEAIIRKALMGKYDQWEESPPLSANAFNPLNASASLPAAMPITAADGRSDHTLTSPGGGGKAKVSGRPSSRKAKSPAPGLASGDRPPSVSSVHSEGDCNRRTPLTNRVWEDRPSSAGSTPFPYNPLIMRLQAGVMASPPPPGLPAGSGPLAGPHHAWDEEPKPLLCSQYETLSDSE

Row | SMILES | IC50 [1] [nM] | IC50 [2] [nM] | IC50 [3] [nM] | IC50 [4] [nM] | further results
1 | CCCNNC(=O)c1ccc(CN(CCc2c(C)[nH]c3ccccc23)C(=O)OC(C)(C)C)cc1 | > 50000 | 279 | 12.6 | 28.8 | –
2 | COC(=O)CCNNC(=O)/C=C/c1ccc(CNCCc2c(C)[nH]c3ccccc23)cc1 | > 50000 | 4210 | 310 | 1090 | –
3 | CCCCN(CCC)NC(=O)/C=C/c1ccc(CNCCc2c(C)[nH]c3ccccc23)cc1 | > 50000 | 3220 | 229 | 210 | –
4 | Nc1ccccc1NC(=O)c1ccc(CNC(=O)OCc2cccnc2)cc1 | – | – | – | – | Activity [6]: Active
5 | CCCN(CCC)NC(=O)/C=C/c1ccc(CNCCc2c(C)[nH]c3ccccc23)cc1 | > 50000 | 1370 | 25.2 | 413 | –
6 | Cc1[nH]c2ccccc2c1CCNCc1ccc(/C=C/C(=O)NN(C)C)cc1 | > 50000 | 12900 | 996 | 11000 | Activity [5]: inactive
7 | CCCNNC(=O)c1ccc(NC(=O)c2ccccc2)cc1 | > 50000 | 474 | 48.7 | 93 | –
8 | Nc1ccc2cc3ccccc3cc2c1 [2-AMINOANTHRACENE] | – | – | – | – | Activity [7]: Toxic
9 | Cc1[nH]c2ccccc2c1CCNCc1ccc(/C=C/C(=O)NO)cc1 [PANOBINOSTAT] | – | – | – | – | Cmax [8]: 116 ng/mL; AUC(0-inf) [9]: 126 ng·h/mL; Activity [7]: Toxic; half-life [10]: 2.9 h; Activity [11]: Active; bioavailability [12]: 4.62%; Activity [13]: Active
10 | CCCNNC(=O)c1ccc(CNCc2ccccc2)cc1 | > 50000 | 441 | 96.7 | 88 | EC50 [14]: 173 nM
11 | O=C(CCCCCCC(=O)Nc1ccccc1)NO | – | – | – | – | Activity [15]: Active; Activity [16]: Active
12 | CCCNNC(=O)c1ccc(CN(Cc2ccccc2)C(=O)OC(C)(C)C)cc1 | > 50000 | 579 | 78.1 | 217 | –
13 | Cc1[nH]c2ccccc2c1CCNCc1ccc(/C=C/C(=O)NN(CCCO)CCCO)cc1 | > 50000 | > 10000 | > 10000 | > 10000 | Activity [5]: inactive
14 | Cc1[nH]c2ccccc2c1CCNCc1ccc(/C=C/C(=O)NN2CCCC2)cc1 | > 50000 | > 10000 | 3090 | 8600 | Activity [5]: inactive
15 | Cc1[nH]c2ccccc2c1CCNCc1ccc(/C=C/C(=O)NNCCN)cc1 | > 50000 | > 10000 | 5240 | 9840 | –
16 | CCCNNC(=O)c1cccc(CNCCc2c(C)[nH]c3ccccc23)c1 | > 50000 | 4940 | 674 | 1670 | –
17 | CCN(CC)CCCC(C)Nc1ccnc2cc(Cl)ccc12 (stereo not drawn) | – | – | – | – | inhibition [17]: Active
18 | CCCN(CC)NC(=O)/C=C/c1ccc(CNCCc2c(C)[nH]c3ccccc23)cc1 | > 50000 | 8070 | 550 | 2920 | –
19 | CCCNNC(=O)c1ccc(CNC(=O)/C=C/c2ccccc2)cc1 | – | – | – | – | Activity [18]: Active; Activity [19]: Active; Activity [20]: Active

More lines, main results first:

Row | IC50 [1] [nM] | IC50 [2] [nM] | IC50 [3] [nM] | IC50 [4] [nM] | SMILES | further results
20 | > 50000 | > 10000 | > 10000 | > 10000 | Cc1[nH]c2ccccc2c1CCNCc1ccc(/C=C/C(=O)NN2CCCCC2)cc1 | Activity [5]: inactive
21 | > 50000 | 9830 | 143 | 2880 | CCCCCCN(CCC)NC(=O)/C=C/c1ccc(CNCCc2c(C)[nH]c3ccccc23)cc1 | –
22 | > 50000 | 1300 | 16.8 | 181 | CCCNNC(=O)/C=C/c1ccc(CN(CCc2c(C)[nH]c3ccccc23)C(=O)OC(C)(C)C)cc1 | –
23 | > 50000 | 175 | 24.8 | 56.3 | CCCNNC(=O)c1ccc(OCc2ccccc2)cc1 | –
24 | > 50000 | 108 | 19.9 | 29.4 | CCCNNC(=O)c1ccc(CNCCc2c(C)[nH]c3ccccc23)cc1 | –
25 | > 50000 | > 5000 | > 5000 | 2520 | CCCNNC(=O)c1cccc(CN(CCc2c(C)[nH]c3ccccc23)C(=O)OC(C)(C)C)c1 | –
26 | > 50000 | 7320 | 321 | 382 | CCCCCN(CCC)NC(=O)/C=C/c1ccc(CNCCc2c(C)[nH]c3ccccc23)cc1 | –
27 | > 50000 | 172 | 34.8 | 58.1 | Cc1[nH]c2ccccc2c1CCNCc1ccc(/C=C/C(=O)NNCCC#N)cc1 | –
28 | > 50000 | 67.5 | 6.12 | 15.8 | CCCNNC(=O)c1ccc(NCc2ccccc2)cc1 | –
